Data set [1] can be described thus: folding enthalpy; higher = less favourable; fluorescence melt of hairpins on a sequencing array, two-state fit. As to conditions: sodium 0.088 M. Put shortly: (§1)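 Bootstrapped two-state fits yielded melting temperature and folding enthalpy for library hairpins. Cy3 fluorescence, with annealed Cy3 and quencher oligos, was imaged on a sequenced MiSeq flow cell in 50 mM Na-HEPES pH 8.0, 25 mM NaCl in 2.5 °C steps up to 60 °C, and normalised to pre-quench Cy3 and to control constructs. Four replicates were combined by inverse variance, and fitted temperatures were raised by 9.35 °C to match UV melts.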

Data set [2] can be described thus: melting temperature; fluorescence melt of hairpins on a sequencing array, two-state fit, raised by 9.35 °C to match UV melts. As to conditions: sodium 0.088 M. Put shortly: as §1

Turning to GGCGTGGGAAACTGCGCC ((((..(....)..)))), the folding enthalpy in data set [1] was -52.5 kcal/mol. Moreover, in data set [2], the Tm was 55.7 °C.
On to GTTAGCCGAAAGGCCAAC (((.(((....))).))), for which the folding enthalpy in data set [1] is -16 kcal/mol. For the same sequence, the Tm in data set [2] amounted to 40.3 °C.
On to GACGACGAAAGTCAGGTC ((((((....)))..))), for which the folding enthalpy in data set [1] was -19.9 kcal/mol. Further, in data set [2], the Tm is 44.3 °C.
Take GTAAACGAAAGTTCTTAC ((((((....)))..))): the folding enthalpy in data set [1] was -11 kcal/mol. Moreover, in data set [2], the Tm came to 24.7 °C.
For GAATTGAAAAATTC (((((....))))), in that order: -13.5 kcal/mol and 31.7 °C.
For GATCTCGGTAGAGATC ((((((....)))))), the folding enthalpy in data set [1] was -32.7 kcal/mol. The Tm in data set [2] was 66.5 °C.
For GATCGCTCTTGCGATC ((((((....)))))) the same measures were -38.9 kcal/mol and 68 °C.
For GTCGGGGGAAACTCCGGC (.(((.(....).))).) the same measures were -29.9 kcal/mol and 47.2 °C.
For GATCATCGAGATGATC ((((((....)))))), in that order: -45.2 kcal/mol and 54.2 °C.
With GAGGGCGAAAGCCGACTC ((((((....)))..))), the folding enthalpy in data set [1] is -13 kcal/mol. For the same sequence, the Tm in data set [2] stood at 44.6 °C.
For GCACGGTCGAAAGACTGC (((..(((....)))))) the same measures were -13.9 kcal/mol and 39.4 °C.
For GCGAGAATTCGC ((((....)))) the same measures were -21.8 kcal/mol and 55.3 °C.
For GCTTAGCGAAAGCTCTGC ((..(((....)))..)) the same measures were -16.4 kcal/mol and 37.8 °C.

The values above are taken from the array DNA melting data of Ke et al. (doi:10.1101/2024.01.08.574731).
